Assay results taken from ChEMBL document CHEMBL4033667, “Design, synthesis, and identification of a novel napthalamide-isoselenocyanate compound NISC-6 as a dual Topoisomerase-IIα and Akt pathway inhibitor, and evaluation of its anti-melanoma activity” (Eur J Med Chem, 2017).
Blank lines part the entries; values can stand above or below the compound they belong to. Calls of active or inactive are those of the source. No cut-off for these calls is given here.

Experiments:
UACC-903 [1] = test: Antiproliferative activity against human UACC-903 cells harboring BRAF V600E mutant after 24 hrs by MTT assay; assay type: functional, cell-based; conditions: UACC-903, 24 h
Outline: (§1)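 MTT viability in melanoma lines grown in DMEM with 10% FBS and pen/strep at 37 °C, 5% CO2. 3000 cells/well, settled overnight, then exposed to compound (0 to 50 µM) in triplicate for 24, 48 or 72 h. MTT (5.0 mg/mL solution) added 3 h before termination. IC50 from non-linear regression (variable slope), mean ± SD.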

UACC-903 [2] = test: Antiproliferative activity against human UACC-903 cells harboring BRAF V600E mutant after 48 hrs by MTT assay; assay type: functional, cell-based; conditions: UACC-903, 48 h; outline: as §1
UACC-903 [3] = test: Antiproliferative activity against human UACC-903 cells harboring BRAF V600E mutant after 72 hrs by MTT assay; assay type: functional, cell-based; conditions: UACC-903, 72 h; outline: as §1
[4] = Antiproliferative activity against human 1205 Lu cells harboring BRAF V600E mutant after 24 hrs by MTT assay; assay type: functional, cell-based; outline: as §1
[5] = Antiproliferative activity against human 1205 Lu cells harboring BRAF V600E mutant after 48 hrs by MTT assay; assay type: functional, cell-based; outline: as §1
[6] = Antiproliferative activity against human 1205 Lu cells harboring BRAF V600E mutant after 72 hrs by MTT assay; assay type: functional, cell-based; outline: as §1
[7] = Antiproliferative activity against human A375M cells harboring BRAF V600E mutant after 24 hrs by MTT assay; assay type: functional, cell-based; outline: as §1
[8] = Antiproliferative activity against human A375M cells harboring BRAF V600E mutant after 48 hrs by MTT assay; assay type: functional, cell-based; outline: as §1
[9] = Antiproliferative activity against human A375M cells harboring BRAF V600E mutant after 72 hrs by MTT assay; assay type: functional, cell-based; outline: as §1
CHL-1 [10] = test: Antiproliferative activity against human CHL-1 cells harboring wild type BRAF after 24 hrs by MTT assay; assay type: functional, cell-based; conditions: CHL-1, 24 h; outline: as §1
CHL-1 [11] = test: Antiproliferative activity against human CHL-1 cells harboring wild type BRAF after 48 hrs by MTT assay; assay type: functional, cell-based; conditions: CHL-1, 48 h; outline: as §1
CHL-1 [12] = test: Antiproliferative activity against human CHL-1 cells harboring wild type BRAF after 72 hrs by MTT assay; assay type: functional, cell-based; conditions: CHL-1, 72 h; outline: as §1
NHDF [13] = test: Cytotoxicity against human NHDF cells assessed as reduction in cell viability at 2.5 uM after 48 hrs by MTT assay; assay type: cell-based
Outline: (§2)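 nHDF normal fibroblasts grown in serum-free fibroblast basal medium with growth kit and pen/strep/amphotericin B. Treated 48 h at set concentrations, with viability read by MTT assay.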

NHDF [14] = test: Cytotoxicity against human NHDF cells assessed as reduction in cell viability at 5 uM after 48 hrs by MTT assay; assay type: cell-based; outline: as §2
[15] = molecular target: DNA topoisomerase 2-alpha (Homo sapiens) (UniProt P11388); test: Inhibition of human DNA topoisomerase 2alpha assessed as decrease in relaxation of supercoiled pBR322 DNA at 0.5 to 5 uM after 1 hr by ethidium bromide staining-based agarose gel electrophoresis
Outline: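 Kit-based relaxation assay: supercoiled plasmid DNA with 4 units of human Topo-IIα in assay buffer plus test agent or DMSO at 37 °C (1 h in legend, 30 min in methods). Stopped with 10% SDS, then proteinase K 15 min at 37 °C. Run on 1% agarose 1-2 h, ethidium bromide 2 h, destain 15 min in TAE, UV imaging.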

Homo sapiens = organism: Homo sapiens; test: Inhibition of DNA topoisomerase 2 in human UACC-903 cells assessed as increase in H2AX phosphorylation at 5 uM after 6 hrs by DAPI staining-based immunocytochemistry analysis; assay type: cell-based
Outline: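 UACC903 cells (1.6 × 10^5) on coverslips overnight, then 5 µM or DMSO for 6 h. Fixed in 4% formaldehyde and blocked 1 h (0.3% Triton X-100, 5% donkey serum). Anti-p-H2A.X 1:500 overnight at 4 °C, then Alexa Fluor 488 secondary 1:500 with phalloidin for 1 h. DAPI mounting, imaged at 60X.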

[16] = molecular target: RAC-alpha serine/threonine-protein kinase (Homo sapiens) (UniProt P31749); test: Inhibition of Akt-phosphorylation in human UACC-903 cells after 24 hrs by Western blot analysis; assay type: cell-based
Outline: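 UACC903 cells treated with increasing doses for 24 h, then lysed in RIPA with protease and phosphatase inhibitors and spun 15,000 rpm for 10 min. Lysates resolved on 4-12% gel, moved to PVDF and probed for phospho-Akt and pan-Akt. β-actin served as loading control; detection by ECL.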

[17] = molecular target: Mitogen-activated protein kinase; ERK1/ERK2 (Homo sapiens) (UniProt P27361+P28482); test: Inhibition of Erk1/2 phosphorylation in human UACC-903 cells at 2.5 to 5 uM after 24 hrs by Western blot analysis; assay type: cell-based
UACC-903 [18] = test: Induction of apoptosis in human UACC-903 cells assessed as viable cells at 5 uM after 24 hrs by Annexin-V/7-AAD staining-based fluorescence assay (reference value: 83.90%); assay type: functional; conditions: UACC-903, 24 h, read-out: Activity
UACC-903 [19] = test: Induction of apoptosis in human UACC-903 cells assessed as early apoptotic cells at 5 uM after 24 hrs by Annexin-V/7-AAD staining-based fluorescence assay (reference value: 13.15%); assay type: functional
UACC-903 [20] = test: Induction of apoptosis in human UACC-903 cells assessed as late apoptotic cells at 5 uM after 24 hrs by Annexin-V/7-AAD staining-based fluorescence assay (reference value: 2.78%); assay type: functional
UACC-903 [21] = test: Induction of apoptosis in human UACC-903 cells assessed as necrotic cells at 5 uM after 24 hrs by Annexin-V/7-AAD staining-based fluorescence assay (reference value: 0.17%); assay type: functional
UACC-903 [22] = test: Induction of apoptosis in human UACC-903 cells assessed as viable cells at 10 uM after 24 hrs by Annexin-V/7-AAD staining-based fluorescence assay (reference value: 83.90%); assay type: functional; conditions: UACC-903, 24 h, read-out: Activity
UACC-903 [23] = test: Induction of apoptosis in human UACC-903 cells assessed as early apoptotic cells at 10 uM after 24 hrs by Annexin-V/7-AAD staining-based fluorescence assay (reference value: 13.15%); assay type: functional
UACC-903 [24] = test: Induction of apoptosis in human UACC-903 cells assessed as late apoptotic cells at 10 uM after 24 hrs by Annexin-V/7-AAD staining-based fluorescence assay (reference value: 2.78%); assay type: functional
UACC-903 [25] = test: Induction of apoptosis in human UACC-903 cells assessed as necrotic cells at 10 uM after 24 hrs by Annexin-V/7-AAD staining-based fluorescence assay (reference value: 0.17%); assay type: functional
UACC-903 [26] = test: Induction of apoptosis in human UACC-903 cells assessed as increase in caspase 3/7 activity by measuring viable cells at 5 uM after 24 hrs by 7-AAD staining-based fluorescence assay (reference value: 77.50%); assay type: functional
Outline: (§3)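 Muse caspase-3/7 kit on UACC903 cells after 24 h at given doses or DMSO. Cell-permeant NucView DEVD-linked DNA dye fluoresces after cleavage by active caspase 3/7. 7-AAD marks cells with compromised membranes. Gates: live, early apoptotic (caspase+/7-AAD−), late apoptotic (both +), necrotic (7-AAD+ only).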

UACC-903 [27] = test: Induction of apoptosis in human UACC-903 cells assessed as increase in caspase 3/7 activity by measuring early apoptotic cells at 5 uM after 24 hrs by 7-AAD staining-based fluorescence assay (reference value: 16.08%); assay type: functional; outline: as §3
UACC-903 [28] = test: Induction of apoptosis in human UACC-903 cells assessed as increase in caspase 3/7 activity by measuring late apoptotic cells at 5 uM after 24 hrs by 7-AAD staining-based fluorescence assay (reference value: 6.08%); assay type: functional; outline: as §3
UACC-903 [29] = test: Induction of apoptosis in human UACC-903 cells assessed as increase in caspase 3/7 activity by measuring necrotic cells at 5 uM after 24 hrs by 7-AAD staining-based fluorescence assay (reference value: 0.34%); assay type: functional; outline: as §3
UACC-903 [30] = test: Induction of apoptosis in human UACC-903 cells assessed as increase in caspase 3/7 activity by measuring viable cells at 10 uM after 24 hrs by 7-AAD staining-based fluorescence assay (reference value: 77.50%); assay type: functional; outline: as §3
UACC-903 [31] = test: Induction of apoptosis in human UACC-903 cells assessed as increase in caspase 3/7 activity by measuring early apoptotic cells at 10 uM after 24 hrs by 7-AAD staining-based fluorescence assay (reference value: 16.08%); assay type: functional; outline: as §3
UACC-903 [32] = test: Induction of apoptosis in human UACC-903 cells assessed as increase in caspase 3/7 activity by measuring late apoptotic cells at 10 uM after 24 hrs by 7-AAD staining-based fluorescence assay (reference value: 6.08%); assay type: functional; outline: as §3
UACC-903 [33] = test: Induction of apoptosis in human UACC-903 cells assessed as increase in caspase 3/7 activity by measuring necrotic cells at 10 uM after 24 hrs by 7-AAD staining-based fluorescence assay (reference value: 0.34%); assay type: functional; outline: as §3
Mus musculus = test: Toxicity in Harlan Sprague Dawley mouse xenografted with human UACC-903 cells assessed as body weight loss at 0.6 umole, ip administered 3 times a week measured during compound dosing relative to control; assay type: organism-based; conditions: in vivo
Outline: (§4)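 5×10^6 UACC 903 cells in 0.2 mL DMEM/10% FBS injected s.c. into both flanks of 4-6 week female athymic nude mice. From day 6, randomised groups (5 mice, 2 tumours each) received i.p. DMSO or 0.6 µmole in DMSO (100 µL) three times weekly. Caliper tumour volume and body weight taken thrice weekly to day 40; mean ± SEM.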

UACC-903 [34] = test: Antitumor activity against human UACC-903 cells xenografted in Harlan Sprague Dawley mouse assessed as reduction in tumor burden at 0.6 umole, ip administered 3 times a week measured on day 40 relative to vehicle-treated control; assay type: functional; design: scale not given: the % may be the effect or the level left; outline: as §4
CHL-1 [35] = test: Potency index, ratio of PLX-4032 IC50 to test compound IC50 for human CHL-1 cells harboring wild type BRAF after 72 hrs; assay type: functional

Chain of DNA topoisomerase 2-alpha (Homo sapiens) (P11388 whole entry): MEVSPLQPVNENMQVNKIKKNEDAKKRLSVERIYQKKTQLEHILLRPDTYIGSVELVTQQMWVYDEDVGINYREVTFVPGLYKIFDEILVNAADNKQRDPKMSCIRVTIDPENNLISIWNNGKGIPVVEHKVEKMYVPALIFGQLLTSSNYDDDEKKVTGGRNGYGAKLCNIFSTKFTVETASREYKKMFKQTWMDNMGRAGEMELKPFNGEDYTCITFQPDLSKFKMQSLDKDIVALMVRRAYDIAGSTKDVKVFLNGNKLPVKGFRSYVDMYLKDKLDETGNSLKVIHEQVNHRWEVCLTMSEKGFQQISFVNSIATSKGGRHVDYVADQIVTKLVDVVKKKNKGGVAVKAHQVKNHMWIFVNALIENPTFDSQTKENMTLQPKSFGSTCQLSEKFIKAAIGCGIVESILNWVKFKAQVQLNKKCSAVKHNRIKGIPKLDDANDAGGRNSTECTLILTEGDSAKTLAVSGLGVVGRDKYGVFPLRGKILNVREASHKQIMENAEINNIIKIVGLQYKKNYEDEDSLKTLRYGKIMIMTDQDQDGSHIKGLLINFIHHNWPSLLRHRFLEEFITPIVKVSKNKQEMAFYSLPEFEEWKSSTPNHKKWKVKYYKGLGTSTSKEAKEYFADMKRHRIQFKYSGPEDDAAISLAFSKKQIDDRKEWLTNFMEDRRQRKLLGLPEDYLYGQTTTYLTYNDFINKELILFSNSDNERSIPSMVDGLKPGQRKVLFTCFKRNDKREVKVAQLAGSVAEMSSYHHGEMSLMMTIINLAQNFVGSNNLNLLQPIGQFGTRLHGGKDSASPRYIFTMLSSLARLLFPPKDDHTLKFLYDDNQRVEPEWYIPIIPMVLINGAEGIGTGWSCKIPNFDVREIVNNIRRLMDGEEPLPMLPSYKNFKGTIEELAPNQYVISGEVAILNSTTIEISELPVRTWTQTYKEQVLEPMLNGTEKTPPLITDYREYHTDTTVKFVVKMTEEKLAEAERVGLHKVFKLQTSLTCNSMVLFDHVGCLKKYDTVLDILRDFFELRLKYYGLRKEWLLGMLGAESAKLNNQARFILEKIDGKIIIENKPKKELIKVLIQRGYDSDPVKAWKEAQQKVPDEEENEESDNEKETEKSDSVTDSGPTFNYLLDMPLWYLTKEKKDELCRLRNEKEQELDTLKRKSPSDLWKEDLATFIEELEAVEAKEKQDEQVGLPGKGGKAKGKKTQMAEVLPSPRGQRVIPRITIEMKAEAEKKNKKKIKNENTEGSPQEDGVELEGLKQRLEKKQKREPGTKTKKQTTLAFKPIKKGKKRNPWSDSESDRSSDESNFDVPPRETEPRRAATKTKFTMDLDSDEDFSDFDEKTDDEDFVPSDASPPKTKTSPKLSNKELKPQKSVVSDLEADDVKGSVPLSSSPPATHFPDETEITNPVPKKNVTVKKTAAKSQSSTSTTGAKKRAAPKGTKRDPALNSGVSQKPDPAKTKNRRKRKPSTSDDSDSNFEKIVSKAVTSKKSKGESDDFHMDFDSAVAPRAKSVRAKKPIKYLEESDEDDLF
Chain of RAC-alpha serine/threonine-protein kinase (Homo sapiens) (P31749 whole entry): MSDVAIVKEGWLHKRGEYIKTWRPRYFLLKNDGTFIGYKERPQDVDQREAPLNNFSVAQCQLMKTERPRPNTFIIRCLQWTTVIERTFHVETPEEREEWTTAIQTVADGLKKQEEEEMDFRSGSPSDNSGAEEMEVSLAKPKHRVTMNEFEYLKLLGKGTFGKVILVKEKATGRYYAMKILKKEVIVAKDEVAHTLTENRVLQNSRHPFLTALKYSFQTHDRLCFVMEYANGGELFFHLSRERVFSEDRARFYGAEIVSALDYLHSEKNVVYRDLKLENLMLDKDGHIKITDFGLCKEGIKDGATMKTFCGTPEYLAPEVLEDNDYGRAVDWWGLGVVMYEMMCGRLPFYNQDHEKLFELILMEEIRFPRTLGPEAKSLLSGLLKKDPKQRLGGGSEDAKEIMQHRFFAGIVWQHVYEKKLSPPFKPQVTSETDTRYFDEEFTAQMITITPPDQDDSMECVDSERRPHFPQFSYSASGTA
Chain of Mitogen-activated protein kinase; ERK1/ERK2 (Homo sapiens) (P27361 whole entry, looked up): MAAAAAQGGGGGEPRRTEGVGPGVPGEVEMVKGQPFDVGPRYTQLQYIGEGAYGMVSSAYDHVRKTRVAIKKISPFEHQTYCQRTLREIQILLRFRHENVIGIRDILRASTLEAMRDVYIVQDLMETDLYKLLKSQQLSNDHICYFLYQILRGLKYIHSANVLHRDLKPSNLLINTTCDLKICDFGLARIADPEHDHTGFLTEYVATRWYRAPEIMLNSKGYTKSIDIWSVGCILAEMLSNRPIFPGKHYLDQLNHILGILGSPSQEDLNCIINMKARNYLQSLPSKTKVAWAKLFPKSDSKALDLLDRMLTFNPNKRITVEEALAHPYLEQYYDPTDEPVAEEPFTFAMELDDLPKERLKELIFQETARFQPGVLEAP
Chain of Mitogen-activated protein kinase; ERK1/ERK2 (Homo sapiens) (P28482 whole entry, looked up): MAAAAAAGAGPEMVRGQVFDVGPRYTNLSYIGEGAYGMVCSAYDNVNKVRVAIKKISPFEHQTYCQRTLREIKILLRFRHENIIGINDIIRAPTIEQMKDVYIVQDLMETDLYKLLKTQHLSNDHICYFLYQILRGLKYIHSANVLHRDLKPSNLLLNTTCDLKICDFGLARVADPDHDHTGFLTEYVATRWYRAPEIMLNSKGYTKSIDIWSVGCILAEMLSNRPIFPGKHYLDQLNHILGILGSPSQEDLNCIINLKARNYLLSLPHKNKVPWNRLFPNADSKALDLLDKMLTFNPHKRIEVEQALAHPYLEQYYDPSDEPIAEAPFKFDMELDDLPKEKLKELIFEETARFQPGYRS

SMILES: N=C(N)[Se]CCN1C(=O)c2cccc3cccc(c23)C1=O
IC50 (UACC-903 [1]): 46.8 µM | IC50 (UACC-903 [2]): 12.8 µM | IC50 (UACC-903 [3]): 12.1 µM | IC50 [4]: 46.8 µM | IC50 [5]: 11.5 µM | IC50 [6]: 8.2 µM | IC50 [7]: > 50 µM | IC50 [8]: 17.9 µM | IC50 [9]: 28.7 µM | IC50 (CHL-1 [10]): 17.9 µM | IC50 (CHL-1 [11]): 5.2 µM | IC50 (CHL-1 [12]): 5.1 µM

SMILES: O=C1c2cccc3cccc(c23)C(=O)N1CCCCN=C=[Se]
IC50 (UACC-903 [1]): 13.1 µM | IC50 (UACC-903 [2]): 9.2 µM | IC50 (UACC-903 [3]): 12 µM | IC50 [4]: 13.1 µM | IC50 [5]: 15.9 µM | IC50 [6]: 15.4 µM | IC50 [7]: 19.4 µM | IC50 [8]: 21 µM | IC50 [9]: 28.4 µM | IC50 (CHL-1 [10]): 9.7 µM | IC50 (CHL-1 [11]): 8 µM | IC50 (CHL-1 [12]): 8.9 µM

SMILES: O=C1c2cccc3cccc(c23)C(=O)N1CCCCCCN=C=[Se]
IC50 (UACC-903 [1]): 13.4 µM | IC50 (UACC-903 [2]): 2.5 µM | IC50 (UACC-903 [3]): 1.7 µM | IC50 [4]: 13.4 µM | IC50 [5]: 10.6 µM | IC50 [6]: 13.4 µM | IC50 [7]: 11.8 µM | IC50 [8]: 2.7 µM | IC50 [9]: 4.4 µM | IC50 (CHL-1 [10]): 13.7 µM | IC50 (CHL-1 [11]): 1.5 µM | IC50 (CHL-1 [12]): 0.8 µM | Activity (NHDF [13]): > 70% | Activity (NHDF [14]): > 70% | inhibition [15]: Active | inhibition (Homo sapiens): Active | inhibition [16]: Dose-dependent effect | inhibition [17]: inactive | viability at 5 µM (UACC-903 [18]): 83.2% | Activity (UACC-903 [19]): 11.47% | Activity (UACC-903 [20]): 4.52% | Activity (UACC-903 [21]): 0.84% | viability at 10 µM (UACC-903 [22]): 49.1% | Activity (UACC-903 [23]): 35% | Activity (UACC-903 [24]): 15.52% | Activity (UACC-903 [25]): 0.35% | Activity (UACC-903 [26]): 69.34% | Activity (UACC-903 [27]): 20.72% | Activity (UACC-903 [28]): 9.86% | Activity (UACC-903 [29]): 0.08% | Activity (UACC-903 [30]): 54.44% | Activity (UACC-903 [31]): 3% | Activity (UACC-903 [32]): 41.76% | Activity (UACC-903 [33]): 0.8% | Activity (Mus musculus): Non-Toxic | Activity (UACC-903 [34]): 69% | Ratio IC50 (CHL-1 [35]): 15

inhibition [15]: Active
SMILES: COc1cc([C@@H]2c3cc4c(cc3[C@@H](O[C@@H]3O[C@@H]5CO[C@@H](C)O[C@H]5[C@H](O)[C@H]3O)[C@H]3COC(=O)[C@H]23)OCO4)cc(OC)c1O
